Reference: ChEMBL document CHEMBL4390665, “New 4-phenylcoumarin derivatives as potent 3C protease inhibitors: Design, synthesis, anti-HAV effect and molecular modeling” (Eur J Med Chem, 2019)
In brackets after ≈: the same amount, converted by molar mass.

Experiments:
[1] = Therapeutic index, ratio of CC50 of rhesus monkey FRhK cells to IC50 of antiviral activity against Hepatitis A virus infected in rhesus monkey FRhK4 cells assessed as inhibition in viral adsorption using cells pre-incubated with compound for 24 hrs before viral infection for 1 hr by MTT assay; format: toxicity, cell-based; conditions: read-out: Ratio CC50/IC50
Method in brief: (§1)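 FRhK-4 monolayers in 24-well plates were exposed to non-toxic compound concentrations for 24 h at 37 °C in 5% CO2. Compound was then removed and HAV added for 1 h, after which the inoculum was replaced with medium for 72 h. MTT OD540 was read in triplicate alongside virus-infected and cell-only controls to give IC50. TI = CC50/IC50.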

Hepatovirus A [2] = assay: Antiviral activity against Hepatitis A virus infected in rhesus monkey FRhK4 cells assessed as reduction in virus-induced cytopathic effect incubated for 72 hrs by MTT assay; format: functional, organism-based; conditions: FRhK-4, 72 h
Method in brief: (§2)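 Virucidal format: HAV (10^6 […] TCID50/0.1 ml) was mixed with an equal volume of non-toxic compound concentrations for 1 h at 37 °C. The mixture was added to FRhK-4 monolayers for 1 h, then replaced with medium for 72 h. MTT OD540 was read in triplicate with virus and cell controls to give IC50. TI = CC50/IC50.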

[3] = Therapeutic index, ratio of CC50 of rhesus monkey FRhK cells to IC50 for antiviral activity against Hepatitis A virus infected in rhesus monkey FRhK4 cells assessed as inhibition in viral replication using cells pre-infected with virus before compound exposure for 72 hrs by MTT assay; format: toxicity, cell-based; conditions: read-out: Ratio CC50/IC50
Method in brief: (§3)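 FRhK-4 monolayers were infected with HAV for 1 h. Unbound virus was removed and replaced with medium containing non-toxic compound concentrations, then incubated 72 h at 37 °C in 5% CO2. MTT OD540 was read in triplicate alongside virus-infected and cell-only controls to give IC50. TI = CC50/IC50.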

Hepatovirus A [4] = assay: Antiviral activity against Hepatitis A virus infected in rhesus monkey FRhK4 cells assessed as inhibition in viral replication using cells pre-infected with virus before compound exposure for 72 hrs by MTT assay; format: functional, organism-based; conditions: FRhK-4, 72 h; method in brief: as §3
[5] = Cytotoxicity against rhesus monkey FRhK4 cells assessed as reduction in cell viability incubated for 48 hrs by MTT assay; format: cell-based, Macaca mulatta
Method in brief: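 FRhK-4 cells (DMEM, 10% FBS) were seeded at 5 X 10^3 cells/well and grown 24 h. They were exposed to compound at 7.8–1000 µg/mL for 48 h at 37 °C in 5% CO2. MTT (5 mg/mL) was added for 4 h, then DMSO for 30 min, and OD540 read. CC50 was derived from the mean of three ODs versus untreated cells.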

[6] = Therapeutic index, ratio of CC50 of rhesus monkey FRhK cells to IC50 of antiviral activity against Hepatitis A virus infected in rhesus monkey FRhK4 cells; format: toxicity, cell-based; conditions: read-out: Ratio CC50/IC50; method in brief: as §2
Hepatovirus A [7] = assay: Antiviral activity against Hepatitis A virus infected in rhesus monkey FRhK4 cells assessed as inhibition in viral adsorption using cells pre-incubated with compound for 24 hrs before viral infection for 1 hr by MTT assay; format: functional, organism-based; conditions: FRhK-4; method in brief: as §1
[8] = Binding affinity to Hepatitis A virus Protease 3C; design: species or system Hepatovirus A
[9] = Inhibition of HAV 3C expressed in Escherichia coli BL21(DE3) pLysS using Dabcyl-GLRTQSND (edans) G as substrate preincubated for 3 mins before enzyme addition by fluorescence method based Cheng and Prusoff equation analysis; design: species or system Hepatovirus A
[10] = Inhibition of HAV 3C expressed in Escherichia coli BL21(DE3) pLysS using Dabcyl-GLRTQSND (edans) G as substrate preincubated for 3 mins before enzyme addition by fluorescence method; design: species or system Hepatovirus A
[11] = Inhibition of HRV 3C using chromogenic peptide substrate pre-incubated for 15 mins before substrate addition and measured after 1 to 2 hrs by colorimetric method
Method in brief: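 HRV 3C protease was assayed with a commercial screening kit, with reagents equilibrated to room temperature. Enzyme was incubated with compound for 15 min at room temperature, with enzyme and solvent controls. Substrate was then added and absorbance at 405 nm read in kinetic mode for 1–2 h at 37 °C.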

SMILES | selectivity ratio at 1 h [1] | IC50 (Hepatovirus A [2]) [µg/mL] | selectivity ratio at 72 h [3] | IC50 (Hepatovirus A [4]) [µg/mL] | CC50 at 48 h [5] [µg/mL] | selectivity ratio [6] | IC50 (Hepatovirus A [7]) [µg/mL] | pKd [8] | Ki [9] [µM] | IC50 [10] [µM] | IC50 [11] [µM]
O=c1cc(-c2ccccc2)c2ccc(O)cc2o1 | 0.3 | 4.8 (≈ 20.1 µM) | 8 | 42.5 (≈ 178 µM) | 340 (≈ 1430 µM) | 70.8 | 1130 (≈ 4760 µM) |  |  |  | 
NNC(=O)COc1ccc2c(-c3ccccc3)cc(=O)oc2c1 | 7 | 3920 (≈ 12600 µM) | 0.7 | 1120 (≈ 3610 µM) | 785 (≈ 2530 µM) | 0.2 | 112 (≈ 361 µM) |  |  |  | 
CCn1c(COc2ccc3c(-c4ccccc4)cc(=O)oc3c2)n[nH]c1=S | 12 | 12.9 (≈ 34 µM) | 7 | 82.7 (≈ 218 µM) | 597 (≈ 1570 µM) | 46 | 49.7 (≈ 131 µM) |  |  |  | 
CCn1c(COc2ccc3c(-c4ccccc4)cc(=O)oc3c2)nnc1SCCN1CCOCC1 | 0.8 | 47 (≈ 95.4 µM) | 70 | 13.4 (≈ 27.2 µM) | 942 (≈ 1910 µM) | 20 | 1180 (≈ 2390 µM) |  |  |  | 
C/C(=N\NC(=O)COc1ccc2c(-c3ccccc3)cc(=O)oc2c1)c1ccccc1 | 2 | 110 (≈ 265 µM) | 0.6 | 730 (≈ 1770 µM) | 438 (≈ 1060 µM) | 4 | 219 (≈ 531 µM) |  |  |  | 
Cc1cc(C)n(C(=O)COc2ccc3c(-c4ccccc4)cc(=O)oc3c2)n1 | 9 | 37.6 (≈ 100 µM) | 17 | 44.3 (≈ 118 µM) | 753 (≈ 2010 µM) | 20 | 83.6 (≈ 223 µM) |  |  |  | 
CNc1nnc(COc2ccc3c(-c4ccccc4)cc(=O)oc3c2)s1 | 0.8 | 2180 (≈ 5950 µM) | 3 | 145 (≈ 397 µM) | 435 (≈ 1190 µM) | 0.2 | 544 (≈ 1490 µM) |  |  |  | 
C/C(=N\NC(=O)COc1ccc2c(-c3ccccc3)cc(=O)oc2c1)c1ccc(Br)cc1 | 88 | 1880 (≈ 3830 µM) | 12 | 62.6 (≈ 127 µM) | 752 (≈ 1530 µM) | 0.4 | 8.5 (≈ 17.3 µM) | 5.53 | 0.217 | 7.19 | 6.3
Cn1c(COc2ccc3c(-c4ccccc4)cc(=O)oc3c2)n[nH]c1=S | 0.5 | 11.3 (≈ 30.9 µM) | 48 | 13.5 (≈ 36.9 µM) | 648 (≈ 1770 µM) | 57 | 1300 (≈ 3550 µM) |  |  |  | 
CCOC(=O)COc1ccc2c(-c3ccccc3)cc(=O)oc2c1 | 5 | 1290 (≈ 3960 µM) | 35 | 25.7 (≈ 79.2 µM) | 900 (≈ 2770 µM) | 0.7 | 180 (≈ 555 µM) |  |  |  | 
CNC(=S)NNC(=O)COc1ccc2c(-c3ccccc3)cc(=O)oc2c1 | 80 | 238 (≈ 620 µM) | 15 | 63.4 (≈ 165 µM) | 951 (≈ 2480 µM) | 4 | 11.9 (≈ 31 µM) |  |  |  | 
O=C(COc1ccc2c(-c3ccccc3)cc(=O)oc2c1)N/N=C1/C(=O)Nc2ccccc21 | 2 | 80.5 (≈ 183 µM) | 4 | 121 (≈ 275 µM) | 483 (≈ 1100 µM) | 6 | 242 (≈ 550 µM) |  |  |  | 
CN(C)CCSc1nnc(COc2ccc3c(-c4ccccc4)cc(=O)oc3c2)o1 | 8 | 44.8 (≈ 106 µM) | 25 | 35.8 (≈ 84.5 µM) | 897 (≈ 2120 µM) | 20 | 112 (≈ 264 µM) |  |  |  | 
O=C(COc1ccc2c(-c3ccccc3)cc(=O)oc2c1)N/N=C1/C(=O)Nc2ccc(Br)cc21 | 44 | 13 (≈ 25.1 µM) | 52 | 18.3 (≈ 35.3 µM) | 951 (≈ 1830 µM) | 73 | 21.6 (≈ 41.7 µM) |  |  |  | 
O=c1cc(-c2ccccc2)c2ccc(OCc3n[nH]c(=S)o3)cc2o1 | 2 | 4.7 (≈ 13.3 µM) | 50 | 7.34 (≈ 20.8 µM) | 367 (≈ 1040 µM) | 78 | 184 (≈ 521 µM) |  |  |  | 
Nn1c(S)nnc1COc1ccc2c(-c3ccccc3)cc(=O)oc2c1 | 0.2 | 216 (≈ 590 µM) | 9 | 72 (≈ 197 µM) | 648 (≈ 1770 µM) | 3 | 3240 (≈ 8840 µM) |  |  |  | 
O=C(COc1ccc2c(-c3ccccc3)cc(=O)oc2c1)NN1C(=O)c2ccccc2C1=O | 72 | 106 (≈ 240 µM) | 0.7 | 1360 (≈ 3080 µM) | 951 (≈ 2160 µM) | 9 | 13 (≈ 29.5 µM) |  |  |  | 
CCNC(=S)NNC(=O)COc1ccc2c(-c3ccccc3)cc(=O)oc2c1 | 8 | 3.1 (≈ 7.8 µM) | 3 | 86 (≈ 216 µM) | 258 (≈ 649 µM) | 83 | 32.2 (≈ 81.1 µM) | 6.78 | 1.9 | 17.8 | 16.1
CCN(CC)CCSc1nnc(COc2ccc3c(-c4ccccc4)cc(=O)oc3c2)o1 | 77 | 81.6 (≈ 181 µM) | 32 | 7.65 (≈ 16.9 µM) | 245 (≈ 543 µM) | 3 | 3.18 (≈ 7.04 µM) |  |  |  | 
CCNc1nnc(COc2ccc3c(-c4ccccc4)cc(=O)oc3c2)s1 | 7 | 64.5 (≈ 170 µM) | 5 | 25.8 (≈ 68 µM) | 129 (≈ 340 µM) | 2 | 18.4 (≈ 48.5 µM) |  |  |  | 
O=C(COc1ccc2c(-c3ccccc3)cc(=O)oc2c1)N/N=C1/C(=O)Nc2ccc(Cl)cc21 | 0.5 | 784 (≈ 1660 µM) | 0.1 | 5490 (≈ 11600 µM) | 549 (≈ 1160 µM) | 0.7 | 1100 (≈ 2320 µM) |  |  |  | 
O=c1cc(-c2ccccc2)c2ccc(OCc3nnc(SCCN4CCOCC4)o3)cc2o1 | 25 | 9.9 (≈ 21.3 µM) | 0.4 | 622 (≈ 1340 µM) | 249 (≈ 535 µM) | 25 | 9.9 (≈ 21.3 µM) |  |  |  | 
C/C(=N\NC(=O)COc1ccc2c(-c3ccccc3)cc(=O)oc2c1)c1ccc(Cl)cc1 | 22 | 30.5 (≈ 68.2 µM) | 91 | 10.7 (≈ 23.9 µM) | 978 (≈ 2190 µM) | 32 | 44.4 (≈ 99.4 µM) | 5.51 | 0.104 | 5.94 | 4.13
Nc1nc2c(ncn2COCCO)c(=O)[nH]1 [ACYCLOVIR] | 85 | 35.6 (≈ 158 µM) | 93 | 30.6 (≈ 136 µM) | > 1000 | 80 | 33.5 (≈ 149 µM) |  |  |  | 
